Results: ChEMBL document CHEMBL1144880, “Identification of phenylisoxazolines as novel and viable antibacterial agents active against Gram-positive pathogens” (J Med Chem, 2003)
≈ marks a conversion by molar mass, not a printed value. Blank lines part the entries; values can stand above or below the molecule they belong to.

Columns and labels:
[1] = Plasma clearance in Male Sprague-Dawley Rat (49.4 mg/kg po); assay type: ADME, organism-based
Outline: (§1)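 Male Sprague-Dawley rats dosed intravenously or orally. Intact compound measured in plasma by HPLC-UV after protein-precipitation sample preparation. Half-life reported as harmonic mean apparent terminal disposition half-life. Bioavailability is absolute oral bioavailability. Some comparator values are archival data.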

Streptococcus pneumoniae = test: In vitro minimum inhibitory concentration (MIC) against Streptococcus pneumoniae UC9912; assay type: functional
Outline: (§2)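 MIC determined by standard broth microdilution, defined as the lowest drug concentration (µg/mL) inhibiting visible growth.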

[2] = Harmonic mean apparent terminal disposition half-life [t1/2beta (h)] in Male Sprague-Dawley Rat at dose 10.1 (mg/kg iv); assay type: ADME, organism-based; conditions: in vivo, read-out: T1/2 beta (converted); outline: as §1
Staphylococcus aureus [3] = test: In vitro minimum inhibitory concentration (MIC) against Staphylococcus aureus UC12673; assay type: functional; outline: as §2
[4] = Cmax value in Male Sprague-Dawley Rat at dose 49.4 (mg/kg po); assay type: ADME, organism-based; design: dose 49.4 mg/kg, route oral; conditions: in vivo; outline: as §1
Haemophilus influenzae = test: In vitro minimum inhibitory concentration (MIC) against Haemophilus influenzae UC30063; assay type: functional; outline: as §2
[5] = Cmax value in Male Sprague-Dawley Rat at dose 10.1 (mg/kg iv); assay type: ADME, organism-based; design: dose 10.1 mg/kg, route intravenous; conditions: in vivo; outline: as §1
[6] = Absolute oral bioavailability in Male Sprague-Dawley Rat (49.4 mg/kg po); assay type: ADME, organism-based; conditions: in vivo; outline: as §1
Escherichia coli = test: In vitro minimum inhibitory concentration (MIC) against Escherichia coli UC6674; assay type: functional; outline: as §2
Homo sapiens = organism: Homo sapiens; test: Compound was evaluated for metabolic stability via In vitro Human 5E6 cell at 25 uM concentration; assay type: functional
[7] = Tmax value in Male Sprague-Dawley Rat at dose 49.4 (mg/kg po) [tmax (h)]; assay type: ADME, organism-based; conditions: in vivo; outline: as §1
[8] = Volume distribution in Male Sprague-Dawley Rat (10.1 mg/kg iv); assay type: ADME, organism-based; conditions: in vivo, read-out: Vss
Outline: (§3)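 Male Sprague-Dawley rats given the compound intravenously. Intact compound in plasma was measured by HPLC-UV after protein-precipitation sample preparation.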

[9] = system: Staphylococcus epidermidis; test: In vitro minimum inhibitory concentration (MIC) against Staphylococcus epidermidis UC12084; assay type: functional; outline: as §2
Enterococcus faecalis = test: In vitro minimum inhibitory concentration (MIC) against Enterococcus faecalis UC9217; assay type: functional; outline: as §2
Rattus norvegicus = organism: Rattus norvegicus; test: Compound was evaluated for metabolic stability via In vitro Rat 5E6 cell at 50 uM concentration; assay type: functional
Mus musculus [10] = test: In Vivo effective dose required for antibacterial activity in a systemic mouse infection model (SMIM) upon peroral administration against Staphylococcus aureus UC9213; assay type: functional; conditions: po
Outline: (§4)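 Compound was given orally at 1 and 5 h after infection. Deaths were monitored for at least 6 days, and ED50 (dose curing 50% of mice) was calculated by probit analysis.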

[11] = Absolute oral bioavailability in Male Sprague-Dawley Rat (10.1 mg/kg iv); assay type: ADME, organism-based; conditions: in vivo; outline: as §1
[12] = Harmonic mean apparent terminal disposition half-life [t1/2beta (h)] in Male Sprague-Dawley Rat at dose 49.4 (mg/kg po); assay type: ADME, organism-based; conditions: in vivo, read-out: T1/2 beta (converted); outline: as §1
[13] = Plasma clearance in Male Sprague-Dawley Rat (10.1 mg/kg iv); assay type: ADME, organism-based; outline: as §1
Staphylococcus aureus [14] = test: In vitro minimum inhibitory concentration (MIC) against Staphylococcus aureus UC9213; assay type: functional; outline: as §2
Moraxella catarrhalis = test: In vitro minimum inhibitory concentration (MIC) against Moraxella catarrhalis UC30610; assay type: functional; outline: as §2
CYP3A4 [15] = biological target: T1, CYP3A4 (Homo sapiens, UniProt P08684); test: Inhibition of heterologously expressed human Cytochrome P450 3A4 at 10 uM; assay type: ADME; design: scale not given: the % may be the effect or the level left; conditions: read-out: Control of P-450 marker
Outline: (§5)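 Human cDNA-expressed CYP1A2, 2C9, 2D6 and 3A4 microsomes incubated with compound at 10 or 100 µM plus CYP marker substrates. Marker metabolite formation quantified by HPLC with radiochemical detection and expressed as % of control, mean ± SD of triplicates.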

[16] = Absolute oral bioavailability in Male Sprague-Dawley Rat (48.9 mg/kg po); assay type: ADME, organism-based; conditions: in vivo; outline: as §1
CYP1A2 [17] = biological target: T2, CYP1A2 (Homo sapiens, UniProt P05177); test: Inhibition of heterologously expressed human Cytochrome P450 1A2 at 100 uM; assay type: ADME; design: scale not given: the % may be the effect or the level left; conditions: read-out: Control of P-450 marker; outline: as §5
T2 sequence (P05177 whole entry): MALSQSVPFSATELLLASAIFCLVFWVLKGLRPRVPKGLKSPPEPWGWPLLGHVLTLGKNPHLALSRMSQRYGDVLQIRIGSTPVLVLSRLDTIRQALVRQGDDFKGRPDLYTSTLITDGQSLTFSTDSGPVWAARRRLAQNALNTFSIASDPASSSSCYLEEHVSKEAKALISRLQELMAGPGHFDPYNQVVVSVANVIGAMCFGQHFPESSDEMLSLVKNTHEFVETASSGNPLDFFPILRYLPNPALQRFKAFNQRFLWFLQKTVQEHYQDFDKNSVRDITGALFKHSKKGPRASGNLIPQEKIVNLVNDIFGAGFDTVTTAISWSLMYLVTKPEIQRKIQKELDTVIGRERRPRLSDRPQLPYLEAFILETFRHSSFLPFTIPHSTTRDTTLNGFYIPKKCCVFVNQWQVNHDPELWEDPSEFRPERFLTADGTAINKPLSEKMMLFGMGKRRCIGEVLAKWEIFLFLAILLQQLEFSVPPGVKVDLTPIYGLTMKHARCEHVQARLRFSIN

[18] = Cmax value in Male Sprague-Dawley Rat at dose 48.9 (mg/kg po); assay type: ADME, organism-based; design: dose 48.9 mg/kg, route oral; conditions: in vivo; outline: as §1
[19] = Volume distribution in Male Sprague-Dawley Rat (8.98 mg/kg iv); assay type: ADME, organism-based; conditions: in vivo, read-out: Vss; outline: as §3
[20] = Harmonic mean apparent terminal disposition half-life [t1/2beta (h)] in Male Sprague-Dawley Rat at dose 8.98 (mg/kg iv); assay type: ADME, organism-based; conditions: in vivo, read-out: T1/2 beta (converted); outline: as §1
[21] = Harmonic mean apparent terminal disposition half-life [t1/2beta (h)] in Male Sprague-Dawley Rat at dose 48.9 (mg/kg po); assay type: ADME, organism-based; conditions: in vivo, read-out: T1/2 beta (converted); outline: as §1
[22] = Plasma clearance in Male Sprague-Dawley Rat (8.98 mg/kg iv); assay type: ADME, organism-based; outline: as §1
CYP3A4 [23] = biological target: T1, CYP3A4; test: Inhibition of heterologously expressed human Cytochrome P450 3A4 at 100 uM; assay type: ADME; design: scale not given: the % may be the effect or the level left; conditions: read-out: Control of P-450 marker; outline: as §5
CYP2C9 [24] = biological target: T3, CYP2C9 (Homo sapiens, UniProt P11712); test: Inhibition of heterologously expressed human Cytochrome P450 2C9 at 10 uM; assay type: ADME; design: scale not given: the % may be the effect or the level left; conditions: read-out: Control of P-450 marker; outline: as §5
[25] = Plasma clearance in Male Sprague-Dawley Rat (48.9 mg/kg po); assay type: ADME, organism-based; outline: as §1
Mus musculus [26] = test: In Vivo effective dose required for antibacterial activity in a systemic mouse infection model (SMIM) upon oral administration against Staphylococcus aureus UC9213; assay type: functional; outline: as §4
[27] = Cmax value in Male Sprague-Dawley Rat at dose 8.98 (mg/kg iv); assay type: ADME, organism-based; design: dose 8.98 mg/kg, route intravenous; conditions: in vivo; outline: as §1
CYP1A2 [28] = biological target: T2, CYP1A2; test: Inhibition of heterologously expressed human Cytochrome P450 1A2 at 10 uM; assay type: ADME; design: scale not given: the % may be the effect or the level left; conditions: read-out: Control of P-450 marker; outline: as §5
CYP2C9 [29] = biological target: T3, CYP2C9; test: Inhibition of heterologously expressed human Cytochrome P450 2C9 at 100 uM; assay type: ADME; design: scale not given: the % may be the effect or the level left; conditions: read-out: Control of P-450 marker; outline: as §5
[30] = Tmax value in Male Sprague-Dawley Rat at dose 48.9 (mg/kg po) [tmax (h)]; assay type: ADME, organism-based; conditions: in vivo; outline: as §1
CYP2D6 [31] = biological target: T4, CYP2D6 (Homo sapiens, UniProt P10635); test: Inhibition of heterologously expressed human Cytochrome P450 2D6 at 10 uM; assay type: ADME; design: scale not given: the % may be the effect or the level left; conditions: read-out: Control of P-450 marker; outline: as §5
[32] = Absolute oral bioavailability in Male Sprague-Dawley Rat (8.98 mg/kg iv); assay type: ADME, organism-based; conditions: in vivo; outline: as §1
CYP2D6 [33] = biological target: T4, CYP2D6; test: Inhibition of heterologously expressed human Cytochrome P450 2D6 at 100 uM; assay type: ADME; design: scale not given: the % may be the effect or the level left; conditions: read-out: Control of P-450 marker; outline: as §5

T3 sequence (P11712 whole entry): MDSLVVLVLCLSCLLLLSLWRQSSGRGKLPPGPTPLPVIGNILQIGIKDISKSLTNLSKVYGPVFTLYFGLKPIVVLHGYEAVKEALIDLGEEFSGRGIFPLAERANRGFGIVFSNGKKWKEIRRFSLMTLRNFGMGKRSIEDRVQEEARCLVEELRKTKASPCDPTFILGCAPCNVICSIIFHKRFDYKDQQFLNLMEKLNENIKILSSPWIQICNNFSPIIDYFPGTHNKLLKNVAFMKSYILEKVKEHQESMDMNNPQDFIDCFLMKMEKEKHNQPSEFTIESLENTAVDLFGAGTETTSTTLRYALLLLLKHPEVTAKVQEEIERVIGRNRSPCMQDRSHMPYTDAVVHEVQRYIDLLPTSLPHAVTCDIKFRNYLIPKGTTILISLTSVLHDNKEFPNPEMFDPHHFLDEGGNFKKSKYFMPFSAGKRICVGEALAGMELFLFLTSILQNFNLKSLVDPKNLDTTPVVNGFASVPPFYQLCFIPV
T4 sequence (P10635 whole entry): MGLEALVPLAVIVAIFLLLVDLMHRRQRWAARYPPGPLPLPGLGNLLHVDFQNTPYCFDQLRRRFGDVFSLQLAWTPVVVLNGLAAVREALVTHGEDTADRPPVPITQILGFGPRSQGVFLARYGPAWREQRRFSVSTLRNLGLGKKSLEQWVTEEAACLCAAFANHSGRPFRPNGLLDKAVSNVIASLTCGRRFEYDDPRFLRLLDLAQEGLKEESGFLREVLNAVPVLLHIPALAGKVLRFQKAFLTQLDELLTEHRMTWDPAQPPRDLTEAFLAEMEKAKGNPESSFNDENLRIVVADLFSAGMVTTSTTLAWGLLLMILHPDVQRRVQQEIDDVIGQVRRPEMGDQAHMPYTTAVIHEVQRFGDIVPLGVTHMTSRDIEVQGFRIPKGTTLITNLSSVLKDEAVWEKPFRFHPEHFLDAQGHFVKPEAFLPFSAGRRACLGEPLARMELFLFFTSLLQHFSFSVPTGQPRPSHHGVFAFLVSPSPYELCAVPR
T1 sequence (P08684 whole entry): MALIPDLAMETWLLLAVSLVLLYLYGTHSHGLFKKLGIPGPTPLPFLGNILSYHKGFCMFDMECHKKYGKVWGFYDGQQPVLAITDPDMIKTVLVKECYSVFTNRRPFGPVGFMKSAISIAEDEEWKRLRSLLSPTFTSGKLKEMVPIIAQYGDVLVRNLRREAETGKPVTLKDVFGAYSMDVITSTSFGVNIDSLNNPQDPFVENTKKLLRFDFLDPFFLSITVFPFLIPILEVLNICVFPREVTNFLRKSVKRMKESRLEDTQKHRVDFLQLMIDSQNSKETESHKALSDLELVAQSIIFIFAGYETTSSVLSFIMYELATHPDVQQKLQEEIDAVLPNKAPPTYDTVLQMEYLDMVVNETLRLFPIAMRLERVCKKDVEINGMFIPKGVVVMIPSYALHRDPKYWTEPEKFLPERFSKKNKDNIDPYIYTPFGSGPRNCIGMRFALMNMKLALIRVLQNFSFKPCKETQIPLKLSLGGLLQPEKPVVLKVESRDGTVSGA

CL/F [1]: 1.85 L/h/kg
MIC (Streptococcus pneumoniae): 1 mg/L (≈ 2.64 µM)
half-life [2]: 36.6 min
MIC (Staphylococcus aureus [3]): 4 mg/L (≈ 10.6 µM)
Cmax [4]: 6.17 µg/mL
MIC (Haemophilus influenzae): > 16 mg/L
Cmax [5]: 17.7 µg/mL
bioavailability [6]: 86%
MIC (Escherichia coli): > 16 mg/L
Tmax [7]: 150 min
Vd [8]: 0.95 L/kg
MIC [9]: 1 mg/L (≈ 2.64 µM)
MIC (Enterococcus faecalis): 4 mg/L (≈ 10.6 µM)
bioavailability [11]: 100%
half-life [12]: 42 min
clearance [13]: 1.57 L/h/kg
MIC (Staphylococcus aureus [14]): 4 mg/L (≈ 10.6 µM)
MIC (Moraxella catarrhalis): 8 mg/L (≈ 21.1 µM)
SMILES: CC(=O)NC[C@H]1CC(c2ccc(N3CCN(C(=O)CO)CC3)c(F)c2)=NO1
Remaining at 40 min (Homo sapiens): 101%
Remaining at 40 min (Rattus norvegicus): 100%
ED50 (Mus musculus [10]): 9.1 mg/kg

activity at 10 µM (CYP3A4 [15]): 88.9%
bioavailability [16]: 143%
MIC (Streptococcus pneumoniae): 1 mg/L (≈ 3.11 µM)
activity at 100 µM (CYP1A2 [17]): 102%
Cmax [18]: 12.2 µg/mL
MIC (Staphylococcus aureus [3]): 4 mg/L (≈ 12.4 µM)
MIC (Haemophilus influenzae): > 16 mg/L
MIC (Escherichia coli): > 16 mg/L
Vd [19]: 0.6 L/kg
half-life [20]: 28.2 min
half-life [21]: 36 min
clearance [22]: 0.744 L/h/kg
activity at 100 µM (CYP3A4 [23]): 92.1%
activity at 10 µM (CYP2C9 [24]): 92.1%
MIC [9]: 2 mg/L (≈ 6.22 µM)
MIC (Enterococcus faecalis): 8 mg/L (≈ 24.9 µM)
CL/F [25]: 0.516 L/h/kg
Cmax [27]: 17.7 µg/mL
activity at 10 µM (CYP1A2 [28]): 100%
activity at 100 µM (CYP2C9 [29]): 95.8%
MIC (Staphylococcus aureus [14]): 4 mg/L (≈ 12.4 µM)
Tmax [30]: 192 min
activity at 10 µM (CYP2D6 [31]): 101%
bioavailability [32]: 100%
MIC (Moraxella catarrhalis): 16 mg/L (≈ 49.8 µM)
activity at 100 µM (CYP2D6 [33]): 103%
SMILES: CC(=O)NC[C@H]1CC(c2ccc(N3CCOCC3)c(F)c2)=NO1
Remaining at 40 min (Homo sapiens): 100%
Remaining at 40 min (Rattus norvegicus): 87%
ED50 (Mus musculus [26]): 16.5 mg/kg
